Laboratory results taken from ChEMBL document CHEMBL1137637, “Quinuclidine derivatives as potential antiparasitics” (Antimicrob Agents Chemother, 2007).
≈ marks a conversion by molar mass, not a printed value.

Key:
Plasmodium falciparum = assay: Antiplasmodial activity after 48 hrs against chloroquine and pyrimethamine-resistant Plasmodium falciparum K1 in human erythrocytes by [3H]hypoxanthine uptake; format: functional, organism-based
In short: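 P. falciparum K1 in human red cells in RPMI 1640 with 5% Albumax, exposed to serial drug dilutions. Incubated 48 h at 37°C under reduced oxygen, then 0.5 μCi [³H]hypoxanthine per well for 24 h more. Cells harvested onto glass-fibre filters and counted by scintillation. Result expressed as % of untreated control, with IC50 from sigmoidal curve. Duplicate, plus an independent repeat for actives.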

Leishmania amazonensis [1] = assay: Inhibition of sterol biosynthesis in Leishmania mexicana amazonensis promastigotes assessed as reduction in endogenous episterol level at 10 uM after 96 hrs by gas-liquid chromatography; format: functional; set-up: scale not given: the % may be the effect or the level left
In short: (§1)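 L. mexicana promastigotes exposed to compound for 96 h. Total lipids extracted and neutral sterols separated from polar lipids by silicic acid column chromatography. Sterols analysed by TLC and by quantitative capillary gas-liquid chromatography with mass spectrometry. Composition expressed as mass % of free sterols, compared with untreated control.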

Leishmania amazonensis [2] = assay: Inhibition of sterol biosynthesis in Leishmania mexicana amazonensis promastigotes assessed as reduction in exogenous cholesterol level at 10 uM after 96 hrs by gas-liquid chromatography; format: functional; set-up: scale not given: the % may be the effect or the level left; in short: as §1
[3] = molecular target: T1, Farnesyltransferase, putative (Leishmania major, UniProt Q4Q5W4); assay: Inhibition of Leishmania major recombinant squalene synthase expressed in Escherichia coli by liquid scintillation counter
T1 sequence (Q4Q5W4 whole entry): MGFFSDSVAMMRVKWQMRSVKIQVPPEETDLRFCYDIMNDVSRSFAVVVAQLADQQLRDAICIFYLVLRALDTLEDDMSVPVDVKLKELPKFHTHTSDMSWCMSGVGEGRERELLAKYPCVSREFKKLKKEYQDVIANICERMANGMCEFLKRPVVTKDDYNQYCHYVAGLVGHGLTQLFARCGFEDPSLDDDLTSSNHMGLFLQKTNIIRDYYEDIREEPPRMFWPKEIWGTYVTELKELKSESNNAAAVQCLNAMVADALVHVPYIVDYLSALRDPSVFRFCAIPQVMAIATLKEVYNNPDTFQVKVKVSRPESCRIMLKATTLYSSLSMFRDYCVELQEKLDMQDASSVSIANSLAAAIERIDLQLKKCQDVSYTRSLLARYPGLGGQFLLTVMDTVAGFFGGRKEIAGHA
In short: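 Soluble E. coli extract expressing L. major SQS truncated by 16 N-terminal and 40 C-terminal residues. Buffer: 50 mM phosphate pH 7.4, 20 mM MgCl2, 5 mM CHAPS, 1% Tween 80, 10 mM DTT, BSA, 0.25 mM NADPH, and a glucose-6-phosphate/G6PDH regenerating system. Substrate 0.5 μM radiolabelled farnesyl pyrophosphate. Squalene band counted by scintillation. IC50 from hyperbolic plot of five concentrations in duplicate, usually run twice.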

L6 = assay: Cytotoxicity against rat L6 cells after 72 hrs by resazurin assay; format: cell-based; details: L6, 72 h
In short: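 L-6 cells seeded at 4 × 10⁴ cells/ml in RPMI 1640 with 10% FBS and 2 mM L-glutamine. After 24 h, medium replaced with serial drug dilution and incubated for 72 h at 37°C in 5% CO2. Resazurin added for 2–4 h, fluorescence read at ex 536/em 588 nm. IC50 from sigmoidal curve. Duplicate, with an independent repeat for actives.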

Leishmania amazonensis [4] = assay: Inhibition of sterol biosynthesis in Leishmania mexicana amazonensis promastigotes assessed as reduction in endogenous 5-dehydro episterol level at 10 uM after 96 hrs by gas-liquid chromatography; format: functional; set-up: scale not given: the % may be the effect or the level left; in short: as §1
Trypanosoma cruzi = assay: Antitrypanosomal activity against trypomastigotes of Trypanosoma cruzi Tulahuen C2C4 containing lacZ gene in rat L6 cells after 4 days by chlorophenol red-beta-D-galactopyranoside/Nonidet assay; format: functional, organism-based; details: Tulahuen C2C4, L6, 96 h
In short: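 L-6 rat myoblasts seeded at 2,000 cells/well in RPMI 1640 with 10% FBS and 2 mM L-glutamine. After 24 h, 5,000 T. cruzi Tulahuen C2C4 lacZ trypomastigotes added with serial drug dilution. Incubated at 37°C in 5% CO2 for 4 days. CPRG/Nonidet substrate added and colour read at 540 nm after 2–4 h. IC50 from sigmoidal curve. Duplicate determinations.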

[5] = test system: Trypanosoma brucei rhodesiense; assay: Trypanocidal activity against Trypanosoma brucei rhodesiense STIB 900 bloodstream form after 72 hrs by resazurin assay; format: functional, organism-based; details: STIB 900, 72 h
In short: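 T. b. rhodesiense STIB 900 bloodstream forms in MEM with 2-mercaptoethanol and 15% heat-inactivated horse serum, with serial drug dilutions. Incubated 72 h at 37°C in 5% CO2. Resazurin added for 2–4 h more, fluorescence read at ex 536/em 588 nm. IC50 from sigmoidal curve. Duplicate, with an independent repeat for actives.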

Leishmania amazonensis [6] = assay: Antileishmanial activity against Leishmania mexicana amazonensis promastigotes by trypan blue exclusion method; format: functional, organism-based
In short: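 L. mexicana amazonensis promastigotes cultured in liver infusion-tryptose medium with lactalbumin and 10% FCS at 26°C, unagitated. Cultures started at 2 × 10⁶ cells/ml and drug added at 0.5–1 × 10⁷ cells/ml. Density counted by electronic particle counter and hemocytometer. Viability by trypan blue exclusion. Triplicate growth experiments.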

Leishmania donovani = assay: Antileishmanial activity against Leishmania donovani MHOM/ET/67/L82 axenic amastigotes after 72 hrs by resazurin assay; format: functional, organism-based; details: MHOM/ET/67/L82, 72 h
In short: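 L. donovani MHOM/ET/67/L82 amastigotes grown axenically at 37°C in synthetic minimal medium at pH 5.4 with 10% heat-inactivated FBS under 5% CO2. 1 × 10⁵ amastigotes per well with seven threefold dilutions, 30 to 0.041 μg/ml. After 72 h, resazurin added for 2–4 h more. Fluorescence read at ex 536/em 588 nm. IC50 taken from sigmoidal curve. Run in duplicate, with an independent repeat for actives.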

Leishmania amazonensis [7] = assay: Inhibition of sterol biosynthesis in Leishmania mexicana amazonensis promastigotes assessed as reduction in endogenous episterol level at 1 uM after 96 hrs by gas-liquid chromatography; format: functional; set-up: scale not given: the % may be the effect or the level left; in short: as §1
Leishmania amazonensis [8] = assay: Inhibition of sterol biosynthesis in Leishmania mexicana amazonensis promastigotes assessed as reduction in exogenous cholesterol level at 3 uM after 96 hrs by gas-liquid chromatography; format: functional; set-up: scale not given: the % may be the effect or the level left; in short: as §1
Leishmania amazonensis [9] = assay: Inhibition of sterol biosynthesis in Leishmania mexicana amazonensis promastigotes assessed as reduction in endogenous episterol level at 3 uM after 96 hrs by gas-liquid chromatography; format: functional; set-up: scale not given: the % may be the effect or the level left; in short: as §1
Leishmania amazonensis [10] = assay: Inhibition of sterol biosynthesis in Leishmania mexicana amazonensis promastigotes assessed as reduction in endogenous 5-dehydro episterol level at 1 uM after 96 hrs by gas-liquid chromatography; format: functional; set-up: scale not given: the % may be the effect or the level left; in short: as §1
Leishmania amazonensis [11] = assay: Inhibition of sterol biosynthesis in Leishmania mexicana amazonensis promastigotes assessed as reduction in exogenous cholesterol level at 1 uM after 96 hrs by gas-liquid chromatography; format: functional; set-up: scale not given: the % may be the effect or the level left; in short: as §1
Leishmania amazonensis [12] = assay: Inhibition of sterol biosynthesis in Leishmania mexicana amazonensis promastigotes assessed as reduction in endogenous 5-dehydro episterol level at 3 uM after 96 hrs by gas-liquid chromatography; format: functional; set-up: scale not given: the % may be the effect or the level left; in short: as §1
Leishmania amazonensis [13] = assay: Inhibition of sterol biosynthesis in Leishmania mexicana amazonensis promastigotes assessed as reduction in endogenous cholesta-5,7,24-trien-3beta-ol level at 10 uM after 96 hrs by gas-liquid chromatography; format: functional; set-up: scale not given: the % may be the effect or the level left; in short: as §1

Structure (SMILES)	IC50 (Plasmodium falciparum) [µM]	Activity (Leishmania amazonensis [1]) [%]	Activity (Leishmania amazonensis [2]) [%]	IC50 [3] [µM]	IC50 (L6) [µM]	Activity (Leishmania amazonensis [4]) [%]	IC50 (Trypanosoma cruzi) [µM]	IC50 [5] [µM]	MIC (Leishmania amazonensis [6]) [µM]	IC50 (Leishmania donovani) [µM]	Activity (Leishmania amazonensis [7]) [%]	Activity (Leishmania amazonensis [8]) [%]	Activity (Leishmania amazonensis [9]) [%]	Activity (Leishmania amazonensis [10]) [%]	Activity (Leishmania amazonensis [11]) [%]	Activity (Leishmania amazonensis [12]) [%]	Activity (Leishmania amazonensis [13]) [%]
C1=C(c2cc3ccccc3o2)C2CCN1CC2	6.2	27.8	12.2	> 1	177	60	61.3	17.1	> 10	82	–	–	–	–	–	–	–
CCOC(=O)c1ccc(C2=CN3CCC2CC3)cc1	11.6	–	–	0.18	265	–	16	35.1	1 (≈ 0.257 µg/mL)	1	11.5	73.4	13.2	36.3	52.2	13.4	–
C1=C(c2cc3ccccc3s2)C2CCN1CC2	12	–	–	> 1	146	–	64.2	5.6	10 (≈ 2.41 µg/mL)	1.2	24.5	62.3	22.2	28.6	47.9	15.5	–
Oc1ccc(C#CC2(O)CN3CCC2CC3)cc1 (centres undefined)	18.7	15.7	20.1	> 1	> 370	64.2	90.4	53	> 10	20	–	–	–	–	–	–	–
CCOC(=O)c1ccc(C#CC2(O)CN3CCC2CC3)cc1 (centres undefined)	4	–	–	4.25	171	–	5.6	3.3	10 (≈ 2.99 µg/mL)	28.7	–	35.9	9.5	–	–	54.6	>99
CCOC(=O)c1ccc(C#C[C@H]2CN3CCC2C[C@@H]3CO)cc1 (some centres undefined)	1.1	11.4	23.6	> 1	55.2	55.5	18.8	3.8	> 10	> 96	–	–	–	–	–	–	9.5
OC1(C#Cc2ccc(OCc3ccccc3)cc2)CN2CCC1CC2 (centres undefined)	1.9	–	–	–	45	–	9.6	1.9	1 (≈ 0.333 µg/mL)	3.2	8.4	>99	–	17	74.6	–	–
C1=C(c2cnc3ccccc3c2)C2CCN1CC2	15	7.3	18.2	> 1	276	74.5	51.1	22.4	> 10	72.4	–	–	–	–	–	–	–
CC(C)OC(=O)c1ccc(C2=CN3CCC2CC3)cc1	14	–	–	> 1	152	–	23	7.2	3 (≈ 0.814 µg/mL)	1.1	12.8	74.5	25.5	42.8	44.4	–	–
CCCCCCOc1ccc(C#CC2(O)CN3CCC2CC3)cc1 (centres undefined)	0.7	–	–	–	15.9	–	5.6	0.5	1 (≈ 0.327 µg/mL)	4.7	14.6	>99	–	65	20.4	–	–
O=C(O)c1ccc(C#CC2(O)CN3CCC2CC3)cc1 (centres undefined)	> 18.4	7.2	21.9	> 100	> 332	70.9	90.2	146	> 10	> 111	–	–	–	–	–	–	–
Cc1cc(C)cc(C#CC2(O)CN3CCC2CC3)c1 (centres undefined)	4.3	11.9	48.2	> 1	175	39.9	18.9	9.2	10 (≈ 2.55 µg/mL)	12.6	–	19.6	12	–	–	68.4	–
COc1ccc(COc2ccc(C#CC3(O)CN4CCC3CC4)cc2)cc1OC (centres undefined)	2	16.6	44.6	–	78.7	38.8	13.4	3.4	1 (≈ 0.393 µg/mL)	4.6	–	15.6	14.6	–	–	69.8	–
COc1ccc(C#CC2(O)CN3CCC2CC3)cc1 (centres undefined)	8.2	13.4	19.8	> 1	> 350	66.8	67.2	18.4	> 10	7	–	–	–	–	–	–	–
C1=C(c2ccc3ccccc3c2)C2CCN1CC2	11	14.2	33.8	> 1	101	52	34.1	24.2	3 (≈ 0.706 µg/mL)	12.3	–	35.9	28.9	–	–	35.2	–
OC[C@@H]1CC2CCN1C[C@@H]2C#Cc1ccc2ccccc2c1 (some centres undefined)	2.1	9.6	15.4	> 1	40.1	68.4	4.7	1.1	> 10	22.6	–	–	–	–	–	–	6.6
